NPY-Y1 PAM-ag: human NPY-Y1 potentiation or agonism, primary screen | P25929 | NPY-Y1 expressing cells, potentiator/agonist activation | activation, % at 3.6 µM | 0.37% of 220,000 active | AID 1304; in the data active = activation above about 33%, passing the limit was not always enough;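 also: cells stimulated with NPY at EC10 then isoproterenol at EC100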
NPY Y2 blocker: NPY-Y2 (human) receptor antagonism | P49146 | NPY-Y2 expressing cells, antagonist mode | inhibition, % at 2.7 µM | 0.99% of 140,000 active | AID 793; in the data active = inhibition above about 17%
Target sequence (P49146 whole entry, looked up): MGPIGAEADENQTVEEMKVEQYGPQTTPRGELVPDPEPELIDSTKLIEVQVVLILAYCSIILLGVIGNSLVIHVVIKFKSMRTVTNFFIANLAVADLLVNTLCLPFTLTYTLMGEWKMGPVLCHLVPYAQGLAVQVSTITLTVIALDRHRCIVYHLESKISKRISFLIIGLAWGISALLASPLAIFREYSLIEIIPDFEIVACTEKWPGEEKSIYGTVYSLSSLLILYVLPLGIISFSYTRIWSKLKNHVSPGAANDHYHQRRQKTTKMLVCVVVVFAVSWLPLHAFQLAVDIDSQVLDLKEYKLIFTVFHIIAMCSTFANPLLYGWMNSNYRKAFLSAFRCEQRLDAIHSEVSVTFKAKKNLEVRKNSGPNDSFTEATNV
NPY-Y1 antag: NPY-Y1 (human) receptor antagonism; P25929; HEK293-CNG Y1 cells, membrane potential fluorescence; NPY at EC95, then isoproterenol; inhibition, % at 3.6 µM; 1% of 200,000 active; AID 1040;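 active = inhibition above the campaign mean inhibition of all tested compounds plus 3 SD, cut at about 20% in these data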
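Material: Y1- and CNG-channel-expressing HEK293 cells / Probe or stimulus: NPY 25 nM then isoproterenol 1 µM plus Ro 20-1724 25 µM / Doses: 3.6 µM single dose, DMSO 0.4% / Schedule: compound incubation 1 h at room temperature, readout 45 min post-stimulation / Signal: membrane potential fluorescence / Benchmarks: isoproterenol-only wells as full block versus NPY-plus-isoproterenol wells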
NPY2 pot ag: human NPY-Y2 potentiation or agonism, primary screen | P49146 | 0.45% of 220,000 active | cells expressing NPY-Y2, potentiator/agonist read-out | activation, % at 3.6 µM | AID 1359; in the data active = activation above about 27%;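 also: cells stimulated with NPY near EC25 plus isoproterenol at EC100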
Of the large screens only hits and unclear results are named; the others gave an inactive call. An excerpt weighted towards active compounds, which were near 1.8% of everything screened.

CCOC(=O)c1cc(-c2ccc(Cl)cc2)nc2c1c(C)nn2CCC#N	NPY Y2 blocker 33, NPY-Y1 antag 25
CCn1c(/C=C/Nc2ccccc2)[n+](CC)c2ccc(Cl)cc21	none
Cc1ccc(NC(=S)N/N=C/c2c(C)[nH]c3ccccc23)cc1	NPY-Y1 PAM-ag 51, NPY2 pot ag 37 (no result: NPY Y2 blocker)
Cc1ccc(NC(=O)CCNS(=O)(=O)c2cc(Br)cnc2N)c(Cl)c1	none
O=C(CSc1ncnc2scc(-c3ccccc3)c12)N1CCN(c2ccccc2F)CC1	NPY Y2 blocker 30, NPY-Y1 antag 33
CCOC(=O)c1c(NC(=O)CN(CC)CC)sc2c1CCC2	none
O=C(NC1CCCCC1)C(c1ccccc1F)N(Cc1ccco1)C(=O)Cn1nnc2ccccc21 (centres undefined)	NPY Y2 blocker 57, NPY-Y1 antag 72
CCOc1ccc(NCc2cc3c(C(C)(C)C)nn(-c4ccccc4)c3[nH]c2=O)cc1	NPY-Y1 PAM-ag 56, NPY2 pot ag 35
CC1(C)Cc2noc(N)c2C(C)(C)N1OC(=O)c1cccs1	none
COc1ccc(-c2noc(COc3ccc4c(c3)OCO4)n2)cc1OC	NPY-Y1 antag 26
O=C(c1cnccn1)N(Cc1cccs1)C1(C(=O)NC2CCCC2)CCCCC1	NPY Y2 blocker 26, NPY-Y1 antag 42
Cc1ccc(C(=O)N2CCN(c3ccc(NC(=S)NC(=O)c4cccs4)cc3)CC2)cc1	none (no result: NPY Y2 blocker)
CC(=O)c1c(C)[nH]c(C(=O)OCC(=O)Nc2cc(C(F)(F)F)ccc2N2CCOCC2)c1C	none
Cc1cc2c(C)nc(-c3ccccc3)nc2o1	none
O=C(CN1CCN(Cc2ccccc2Cl)CC1)N/N=C/c1ccccn1	none (no result: NPY Y2 blocker, NPY-Y1 antag)
CNc1ccc(C(O)(C(F)(F)F)C(F)(F)F)cc1C(O)(C(F)(F)F)C(F)(F)F	NPY-Y1 PAM-ag 46, NPY2 pot ag 58
Nc1nc(-c2ccccc2)c(N=Nc2cccc3ccccc23)s1	NPY-Y1 PAM-ag 111, NPY2 pot ag 97
Cc1nn(C)cc1C(C)NC(=O)c1cc(COc2c(F)cccc2F)on1 (centres undefined)	none (no result: NPY Y2 blocker)
COc1ccc2nc(SCC(=O)NCC(F)(F)F)[nH]c2c1	none (no result: NPY Y2 blocker)
CN1CCN(c2ccccc2NC(=O)Cc2ccc(Cl)cc2)CC1	NPY Y2 blocker 24, NPY-Y1 antag 23
CCOC(=O)Nc1ccc2c(c1)N(C(=O)N1CCN(C)CC1)c1ccccc1S2	none
O=C(Cn1cc(C(=O)C(F)(F)F)c2ccccc21)N1CCOCC1	none (no result: NPY Y2 blocker)
CC(C)C(c1nnnn1Cc1ccco1)N1CCN(C2CCCC2)CC1 (centres undefined)	none
CCN1C(=O)c2cccc3c(NC(=O)c4ccc(OC)c(OC)c4)ccc1c23	none
CCCCN(CCCC)CC(O)CN(c1cc([N+](=O)[O-])ccc1OC)S(=O)(=O)c1ccccc1 (centres undefined)	NPY Y2 blocker 20, NPY-Y1 antag 23
C1CCN(c2nc(N3CCCC3)nc(N3CCNCC3)n2)C1	NPY-Y1 PAM-ag 79, NPY2 pot ag 69
CCC(C)(C)NC(=O)C(c1ccc(C)cc1)N(Cc1ccco1)C(=O)Cn1nnc2ccccc21 (centres undefined)	NPY Y2 blocker 61, NPY-Y1 antag 25
CCn1ncc(Br)c1C(=O)Nc1ccc(F)cc1F	none
Clc1ccc(-c2csc3ncnc(NCCN4CCOCC4)c23)cc1	none
O=C(COc1ccccc1)Nc1ccc(OC(F)(F)C(F)F)c(NC(=O)COc2ccccc2)c1	NPY Y2 blocker 34, NPY-Y1 antag 25
Cc1ccc(C(C(=O)NC(C)(C)C)N(Cc2ccco2)C(=O)Cn2nnc(-c3cccs3)n2)cc1 (centres undefined)	NPY Y2 blocker 34, NPY-Y1 antag 20
CCC(CC)C1C(C#N)=C(N)Oc2n[nH]c(-c3ccccc3)c21 (centres undefined)	NPY-Y1 PAM-ag 49, NPY2 pot ag 38
Nc1nc(-c2ccccc2)c(N=Nc2ccccc2Cl)s1	NPY-Y1 PAM-ag 95, NPY2 pot ag 79
N#CC1=C(N)Oc2n[nH]c(-c3ccccc3)c2C1c1ccsc1 (centres undefined)	NPY-Y1 antag 36
CC(=O)c1ccc(NC(=O)Nc2cccc(Cl)c2)cc1	none
CC(C)Nc1ccc(Nc2ccnc3cc4ccccc4cc23)cc1	NPY-Y1 PAM-ag 81, NPY2 pot ag 75 (no result: NPY Y2 blocker, NPY-Y1 antag)
CC(=O)SC(C)CC(=O)NCc1ccccc1 (centres undefined)	NPY-Y1 PAM-ag 119, NPY2 pot ag 54
Cc1cc(Oc2ccc(C)c(Cl)c2)nc(SCC(=O)c2ccccc2)n1	NPY Y2 blocker 35, NPY-Y1 antag 34
O=C(N=C1c2ccccc2CN1c1ccc(F)c(Cl)c1)c1cccnc1Cl	none
